Assay results from different studies.
Compare with care: the assays were run in different laboratories.
MMP7: Matrilysin (MMP7, Homo sapiens, UniProt P09237)
PIP5K1C: Phosphatidylinositol 4-phosphate 5-kinase type-1 gamma (PIP5K1C, Homo sapiens, UniProt O60331)

| SMILES | target | test | test system | setting | endpoint | result |
| --- | --- | --- | --- | --- | --- | --- |
| COc1ncccc1-c1cnn2ccc(N3CCN(C(=O)OC(C)C)CC3)nc12 | Serine/threonine-protein kinase/endoribonuclease IRE1 (ERN1, Homo sapiens, UniProt O75460) | binding, competition with immobilised ligand |  | 1 µM | remaining binding | 67% |
| CCN1CCN(Cc2ccc(NC(=O)c3ccc(C)c(Oc4ccnc5[nH]ccc45)c3)cc2C(F)(F)F)CC1 | Serine/threonine-protein kinase 32C (STK32C, Homo sapiens, UniProt Q86UX6) | target engagement in cells, inhibitor, chemoproteomics | Huh-7 | 1 µM | inhibition | -13.4% |
| C#Cc1n[nH]c2c(-c3cn(C(C)c4ccccn4)c(=O)[nH]c3=O)cc(F)cc12 (centres unmarked) | Mitogen-activated protein kinase kinase kinase kinase 3 (MAP4K3, Homo sapiens, UniProt Q8IVH8) | enzyme activity, inhibitor |  | 1 µM | inhibition | 9.1% |
| Cc1ccc(-c2cnnc(N3CCC(c4cccc(Cl)c4)C3)n2)o1 (centres unmarked) | Inorganic pyrophosphatase (Mycobacterium tuberculosis, UniProt P9WI55) | enzyme activity, inhibitor |  | 100 µM | inhibition | 45% |
| CN(C)C(=O)COC(=O)Cc1ccc(OC(=O)c2ccc(NC(=N)N)cc2)cc1 | MMP7 | enzyme activity, inhibitor |  | 10 µM | inhibition | 2% |
| Nc1ncc(-c2nc(N3CCOCC3)nc(N3CCOCC3)n2)c(C(F)F)n1 | PIP5K1C | binding, competition with immobilised ligand |  | 10 µM | remaining binding | 100% |
| CNC(=O)[C@H](Cc1ccccc1)NC(=O)[C@H](CC(C)C)[C@H](CSc1cccs1)C(=O)NO | MMP7 | enzyme activity, inhibitor |  | 1 nM | inhibition | 31% |
| Cc1nn(C)cc1-c1nc2c(N3CCN(Cc4ccc(Cl)cc4)CC3)c(Cl)cnc2[nH]1 | PIP5K1C | binding, competition with immobilised ligand |  | 1 µM | remaining binding | 84% |
